The values below come from PMC12171725 (RSC Advances, 2025).

In brackets after ≈: the same amount, converted by molar mass.

Data set [1] relates to methicillin-resistant Staphylococcus aureus (MRSA USA300). Description: MIC by broth microdilution. The data set is classed as cell-based. The following applies: MRSA|USA300, read-out: MIC S. aureus USA300. The procedure, abridged: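 MRSA USA300 was grown overnight at 37 °C on tryptone soy agar, adjusted to 0.5 McFarland, then diluted in cation-adjusted Mueller-Hinton broth to ∼5 × 10^5 CFU ml−1. […] Plates were incubated aerobically at 37 °C for 18–20 h, following CLSI broth microdilution.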

Data set [2] deals with Acinetobacter baumannii AB5075. Description: MIC by broth microdilution. The data set is classed as cell-based. The following applies: AB5075, read-out: MIC A. baumannii AB5075, broth microdilution, 37 °C, 18–20 hours.
Data set [3] concerns erythrocytes. The experiment in a line: Hemolysis. The data set is classed as cell-based. The following applies: LC lytic concentration 30%.
Data set [4] concerns MRSA USA300 biofilms. Description: Disruption of mature MRSA biofilms. The data set is classed as cell-based, Staphylococcus aureus. The note with it: at 4× MIC.
Data set [5] is described as follows: MTT cytotoxicity assay. The data set is classed as cell-based. The note with it: human, HEK293 cells (human embryonic kidney cell line).

Take `CCNS(=O)(=O)c1ccc(-n2nnc(C(C)=NNC(=N)N)c2C)cc1` [Compound 17, 2-(1-(1-(4-(N-Ethylsulfamoyl)phenyl)-5-methyl-1H-1,2,3-triazol-4-yl)ethylidene)hydrazine-1-carboximidamide]: the MIC in data set [1] and in data set [2] was over 64 µg/mL each time.

For the compound `CCCCNS(=O)(=O)c1ccc(-n2nnc(C(C)=NNC(=N)N)c2C)cc1` [Compound 18, 2-(1-(1-(4-(N-Butylsulfamoyl)phenyl)-5-methyl-1H-1,2,3-triazol-4-yl)ethylidene)hydrazine-1-carboximidamide], the MIC in data set [1] and in data set [2] was over 64 µg/mL each time.

As for `CCCCCCNS(=O)(=O)c1ccc(-n2nnc(C(C)=NNC(=N)N)c2C)cc1` [Compound 20, 2-(1-(1-(4-(N-Hexylsulfamoyl)phenyl)-5-methyl-1H-1,2,3-triazol-4-yl)ethylidene)hydrazine-1-carboximidamide], the MIC in data set [1] and in data set [2] was 16 µg/mL (≈ 38 µM) throughout.

For `CCCCCCCCNS(=O)(=O)c1ccc(-n2nnc(C(C)=NNC(=N)N)c2C)cc1` [Compound 22, 2-(1-(5-Methyl-1-(4-(N-octylsulfamoyl)phenyl)-1H-1,2,3-triazol-4-yl)ethylidene)hydrazine-1-carboximidamide], the MIC in data set [1] and in data set [2] was 64 µg/mL (≈ 143 µM) each time.

`CCCCCCCCCNS(=O)(=O)c1ccc(-n2nnc(C(C)=NNC(=N)N)c2C)cc1` [Compound 23, 2-(1-(5-Methyl-1-(4-(N-nonylsulfamoyl)phenyl)-1H-1,2,3-triazol-4-yl)ethylidene)hydrazine-1-carboximidamide]: the “Hemolysis LC” value in data set [3] is over 10 mg/mL. In addition, the “percentage of biofilm disruption relative to untreated controls” value in data set [4] is given as 70–80%. Also, in data set [2], the MIC stood at 64 µg/mL (≈ 138 µM). Besides, it took 52.4 µM to reach half-maximal inhibition in data set [5] (IC50).

On to `CN[C@H](CC(C)C)C(=O)N[C@H]1C(=O)N[C@@H](CC(N)=O)C(=O)N[C@H]2C(=O)N[C@H]3C(=O)N[C@H](C(=O)N[C@H](C(=O)O)c4cc(O)cc(O)c4-c4cc3ccc4O)[C@H](O)c3ccc(c(Cl)c3)Oc3cc2cc(c3O[C@@H]2O[C@H](CO)[C@@H](O)[C@H](O)[C@H]2O[C@H]2C[C@](C)(N)[C@H](O)[C@H](C)O2)Oc2ccc(cc2Cl)[C@H]1O` [Vancomycin, reference compound], for which the MIC in data set [1] came out at 1 µg/mL (≈ 0.69 µM).
